Laboratory results published in paper PMC8942377 (Science Advances, 2022).
Where no end group is shown, it is not given here.

Tests used:
[1] = following intravenous infusion; cited from earlier work
[2] = test system: SST1–5; conditions: cited from earlier work
[3] = test system: mice; test: Tail flick test; assay type: in vivo, mouse; conditions: intrathecal, 1 mg/kg, positive control
How it was run: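 Mice lightly sedated with 2% isoflurane, then given one intrathecal lumbar-puncture injection (5 μl) of saline, morphine 1 mg/kg, or test compound 0.025–0.75 mg/kg. Distal two-thirds of tail dipped in 52°C water; latency to withdrawal timed by chronometer. Result taken as mean tail flick latency.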

For octreotide, the in vivo half-life [1] is listed as 1.5 h and the “SS receptor subtype selectivity” value [2] is listed as “preferentially activated SST2 over SST3 and SST5 and displayed little to no activity on SST1 or SST4”.

In the case of “urotensin-II (ETPDCFWKYCV; ends and bridges not checked; cysteine pairing not given here; UniProt O95399 114-124, looked up) [UII]”, the “activity at SST1–5” value [2] is listed as “low activity”.

For CN1CC[C@]23c4c5ccc(O)c4O[C@H]2[C@@H](O)C=C[C@H]3[C@H]1C5 [Morphine], the tail flick antinociception [3] was “robust antinociception”.
